Compound activity as filed in PubChem BioAssay.
OX1R antag-1 – antagonists of human orexin 1 receptor (OX1R); actives 1.8% (n = 330,000); inhibition, % at 6.6 µM; OX1R-expressing cells, FRET antagonist read-out; AID 485270; in the data active = inhibition mostly above about 38%, no sharp cut-off; inactive = mostly below about 40%;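 note: 0% = agonist challenge alone and 100% = reference antagonist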
Target sequence (O43613 whole entry, looked up): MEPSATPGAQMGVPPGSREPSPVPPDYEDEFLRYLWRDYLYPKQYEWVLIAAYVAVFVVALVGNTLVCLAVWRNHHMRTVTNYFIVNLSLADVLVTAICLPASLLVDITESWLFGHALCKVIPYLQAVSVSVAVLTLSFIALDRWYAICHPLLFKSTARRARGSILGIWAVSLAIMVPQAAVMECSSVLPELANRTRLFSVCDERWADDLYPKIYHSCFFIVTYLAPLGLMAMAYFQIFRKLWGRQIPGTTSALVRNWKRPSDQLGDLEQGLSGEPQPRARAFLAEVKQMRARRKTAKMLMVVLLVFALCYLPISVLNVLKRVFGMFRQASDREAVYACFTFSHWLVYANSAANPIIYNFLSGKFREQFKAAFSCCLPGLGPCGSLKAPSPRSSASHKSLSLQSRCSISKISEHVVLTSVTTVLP
CHO parental Ca – counter-screen: ATP calcium response change in parental CHO cells; parental CHO-K1, ATP-induced calcium, Fluo-8 fluorescence; inhibition, % at 5.6 µM; actives 0.63% (n = 330,000); AID 463079;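 active = inhibition above that plate's mean sample inhibition plus 3 SD, cut at about 26% in these data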;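 note: 0% = ATP-challenged DMSO wells and 100% = DMSO wells without ATP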
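Test system: untransfected parental CHO cell line. Compound: one dose, 5.6 µM nominal. Detection: intracellular calcium via Fluo-8 no-wash fluorescent dye. Measure: % inhibition. Benchmarks: ATP-challenged DMSO wells low, unchallenged DMSO wells high.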
OX1R antag-2 – human HCRTR1 antagonism; actives 0.43% (n = 330,000); AID 434989; inhibition, % at 5 µM; CHO/OX1R cells, Fluo-8 calcium fluorescence, orexin A; O43613;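 active = inhibition above its plate's threshold, mean inhibition of all tested compounds on the plate plus 3 SD, cut at about 37% in these data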;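 note: 0% = orexin A challenge wells and 100% = SB-334867-A antagonist wells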
TAAR1 ag – agonists of human TAAR1; CHO RD-HGA16 TAAR1, Fluo-8 calcium fluorescence; vehicle wells 0%, saturating PEA agonist 100%; activation, % at 3 µM; actives 0.99% (n = 360,000);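 active = activation above the mean activation of all test compounds in the run plus 3 SD, cut at about 38% in these data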
Target sequence (Q96RJ0 whole entry, looked up): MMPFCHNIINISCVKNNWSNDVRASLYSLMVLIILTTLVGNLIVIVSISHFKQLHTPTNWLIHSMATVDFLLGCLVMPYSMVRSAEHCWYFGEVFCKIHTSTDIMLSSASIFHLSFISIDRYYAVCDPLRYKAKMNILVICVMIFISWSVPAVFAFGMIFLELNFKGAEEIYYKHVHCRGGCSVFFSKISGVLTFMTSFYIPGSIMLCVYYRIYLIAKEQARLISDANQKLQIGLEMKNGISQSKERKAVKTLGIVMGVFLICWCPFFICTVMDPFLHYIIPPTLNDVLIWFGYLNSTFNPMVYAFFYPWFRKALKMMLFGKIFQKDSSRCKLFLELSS
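Test system: RD-HGA16 (CHO) cells co-expressing Gα16 and hTAAR1 / Benchmarks: DMSO vehicle as 0%, PEA at EC100 as 100% / Repeats: no replicates (n 1) / Measure: % activation from peak over basal fluorescence ratio, DMSO-to-PEA scaled / Timing: 17-24 h plating, Fluo-8 75 min 37 °C, 30 min RT / Technique: kinetic Fluo-8 calcium fluorescence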
TAAR1 antag – antagonists of human TAAR1; CHO RD-HGA16 TAAR1, Fluo-8 calcium fluorescence, antagonist; AID 624466; Q96RJ0; actives 1.5% (n = 360,000); inhibition, % at 3 µM;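 active = inhibition above a per-plate cutoff, the mean inhibition of test compounds on that plate plus 3 SD, cut at about 49% in these data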;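 note: 0% = DMSO plus EC80 beta-PEA response and 100% = DMSO alone without agonist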
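Test system: hTAAR1-expressing CHO RD-HGA16 cells, Gα16-coupled; Probe or stimulus: EC80 β-phenethylamine stimulus; Compound dosing: single nominal final test compound concentration of 3 µM; Timing: 140 s kinetic read after compound, 140 s after agonist; Signal: Fluo-8 calcium-sensitive fluorescence; Measure: % inhibition of agonist calcium response; Controls: DMSO and EC80 PEA controls.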
GPR7 antag – blocks human GPR7 receptor signaling | inhibition, % at 4.4 µM | GPR7-expressing cells, fluorescence antagonist assay | actives 1.1% (n = 290,000) | P48145; in the data active = inhibition above about 16%, passing the limit was not always enough;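 note: cells stimulated with the agonist NPW; 0% = agonist with vehicle and 100% = vehicle without agonist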
TAAR1 ag confirm – human TAAR1 agonism, confirmed | AID 651783 | shares compounds with TAAR1 ag | CHO RD-HGA16 TAAR1, Fluo-8 calcium fluorescence; scaled: DMSO 0%, maximal phenethylamine 100% | activation, % at 3 µM | actives 82% (n = 2,400);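 active = activation above a cutoff set at the run's mean compound activation plus 3 SD, cut at about 39% in these data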
Ga16 nonsel ag – nonselective agonism, TAAR1 counter-screen; shares compounds with TAAR1 ag; CHO-Ga16 parental, Fluo-8 calcium fluorescence; normalized to maximal ATP response, DMSO zero; activation, % at 3 µM; actives 50% (n = 2,400);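 active = activation above the run cutoff, the mean activation over all tested wells plus 3 SD, cut at about 12% in these data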;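 note: 0% = DMSO wells and 100% = maximal ATP response on the peak over basal ratio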
TAAR1 desens – human TAAR1 agonist that also desensitizes the receptor | shares compounds with TAAR1 ag | actives 46% (n = 2,400) | CHO RD-HGA16 hTAAR1, Fluo-8 calcium, beta-PEA response inhibition | AID 651951 | inhibition, % at 3 µM;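 active = inhibition above the run cutoff, the mean inhibition of all test compounds plus 3 SD, cut at about 49% in these data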;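 note: beta-PEA stimulus applied at its EC80; loss of beta-PEA calcium signal after compound pretreatment read as receptor desensitization; 0% = DMSO with beta-PEA at EC80 and 100% = DMSO alone without agonist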
Ga16 nonsel ant – counter-screen for TAAR1 agonists: nonselective Ga16 antagonists. CHO-Ga16 ATP-induced calcium, Fluo-8 fluorescence. inhibition, % at 3 µM. shares compounds with TAAR1 ag. actives 39% (n = 2,400). AID 651952;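 active = inhibition above the plate's mean compound inhibition plus 3 SD, computed per plate, cut at about 22% in these data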;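 note: 0% = EC80 ATP with DMSO and 100% = DMSO wells without ATP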
Starred values were filed as active, the others as inactive; . = no result shown. Only some compounds are listed: those with a hit (about 4.6% of all), similar ones and a draw of the others.

SMILES | OX1R antag-1 | CHO parental Ca | OX1R antag-2 | TAAR1 ag | TAAR1 antag | GPR7 antag | TAAR1 ag confirm | Ga16 nonsel ag | TAAR1 desens | Ga16 nonsel ant
CCOC(=O)C1=C[C@@H](C(C)(C)C)N(S(=O)(=O)c2ccc(C)cc2)[C@H]1c1ccc(F)cc1 | . | . | . | -1 | 11 | . | . | . | . | .
Cc1c(CNCCc2ccccc2Cl)c(C(=O)O)c(C)n1-c1ccccc1 | -7 | -20 | -32 | 90* | 65* | -8 | 92* | 25* | 74* | 6
O=C(c1cc(-c2cccs2)nc2ccccc12)N1CCN(S(=O)(=O)c2ccccc2)CC1 | 3 | -12 | -36 | 23 | 48 | -2 | . | . | . | .
CN(CCc1ccccc1)C(=O)c1ccc(NC(=O)Cc2cccc(NC(=O)C3CCN(S(=O)(=O)c4cccc([N+](=O)[O-])c4)CC3)c2)cc1 | . | . | . | 43* | 12 | . | 66* | 2 | 20 | 8
COc1cccc(COC(=O)Nc2ccccc2)c1OC | . | . | . | -1 | -14 | . | . | . | . | .
CC1=CC(=O)C=C(C)C1=NOC(=O)/C=C\c1ccccc1 | 10 | -2 | -1 | 0 | 0 | 5 | . | . | . | .
COc1ccc(S(=O)(=O)N2CCN(c3ccccn3)CC2)cc1[N+](=O)[O-] | 5 | -16 | -12 | 0 | -2 | -11 | . | . | . | .
CCCCCn1nc(C(=O)OCc2nnc(-c3ccccc3)o2)c2ccccc2c1=O | 26 | -22 | -19 | 0 | -14 | . | . | . | . | .
CCCCCCCCN1C(=O)[C@H](CC(=O)NCc2cccs2)C[C@@]2(C(=O)OCC)CCCC=C12 | . | . | . | 4 | 31 | . | . | . | . | .
CCOCC(=O)Nc1nnc(COc2ccc(Cl)cc2)s1 | 13 | 0 | -9 | 3 | -6 | -13 | . | . | . | .
COc1ccc(CC(=O)NC(CC(=O)O)c2cccc([N+](=O)[O-])c2)cc1 (centres undefined) | 14 | 6 | -23 | 4 | 5 | -8 | . | . | . | .
Cc1nc(NC(=O)c2ccccc2)sc1-c1csc(NCCc2ccccc2)n1 | 21 | -7 | -6 | 64* | 48 | 6 | 61* | 21* | 58* | 34*
CN1C[C@H](C(=O)N[C@]2(C)O[C@@]3(O)[C@@H]4CCCN4C(=O)[C@H](Cc4ccccc4)N3C2=O)CC2c3cccc4[nH]cc(c34)C[C@H]21 (some centres undefined) | 15 | -7 | -21 | 3 | 7 | . | . | . | . | .
CC(C)(C)N(Cc1nc(-c2ccccc2)no1)C(=O)c1ccc2c(c1)OCO2 | 15 | -16 | -36 | -2 | -54 | -3 | . | . | . | .
O=c1[nH]c(CSc2ncnc3sccc23)nc2ccccc12 | 13 | -18 | -23 | -1 | 5 | -8 | . | . | . | .
CC(C)(C)OC(=O)N[C@@H](Cc1ccccc1)C(=O)N1CCC(C(=O)N[C@@H](CCC(N)=O)C(=O)O)CC1 | -6 | -3 | -4 | -2 | -5 | 3 | . | . | . | .
COc1ccc(C(=O)Cn2cnc3ccccc3c2=O)cc1OC | 2 | -2 | -18 | 3 | -3 | -3 | . | . | . | .
FC(F)Oc1ccccc1NC(=S)NCCc1ccccc1 | 4 | -18 | -20 | 51* | -14 | . | 77* | 5 | 35 | 5
O=C(Nc1ccccc1)OCCCCOC(=O)Nc1ccccc1 | . | . | . | 54* | 35 | . | 15 | 14* | 12 | 10
Cc1ccc(-c2cc(C(=O)NC3CCCC3)no2)cc1 | 13 | -5 | -20 | 51* | 13 | -7 | 10 | 6 | 7 | 13
CCCCCOc1ccc(CSC(=N)N)cc1[N+](=O)[O-] | 30 | -10 | -27 | 59* | 28 | 20 | 104* | 59* | 69* | 29*
O=C(NNC(=S)NC(=O)c1ccc(Br)cc1)c1ccc([N+](=O)[O-])cc1 | 21 | 11 | -3 | 124* | 95* | -3 | 142* | 110* | 96* | 65*
CC1Cc2ccccc2N1C(=O)CN1C(=O)NC(C)(c2ccc3c(c2)OCCO3)C1=O (centres undefined) | 10 | -14 | -17 | 53* | -5 | 13 | 43* | 9 | 4 | 9
COc1ccc(-c2csc(C(O)c3ccc(F)c(F)c3)n2)cc1 (centres undefined) | . | . | . | 57* | 77* | . | 52* | 33* | 70* | 53*
O=C(NCCc1ccccc1)c1ccc(=O)oc1 | 25 | 0 | -8 | 61* | 8 | -1 | 67* | 14* | 12 | 4
SMILES | OX1R antag-1 | CHO parental Ca | OX1R antag-2 | TAAR1 ag | TAAR1 antag | GPR7 antag | TAAR1 ag confirm | Ga16 nonsel ag | TAAR1 desens | Ga16 nonsel ant
CC1CCN(c2ncnc3c2cnn3Cc2ccc(Cl)cc2)CC1 | 21 | -29 | -12 | 51* | 25 | 6 | 38* | 20* | 26 | 15
CCOc1ccc(-c2c(C(=O)N/N=C/c3ccsc3)nnn2-c2nonc2N)cc1 | 8 | -31 | -53 | 119* | 21 | -16 | 111* | 74* | 23 | 10
CN(C)S(=O)(=O)c1ccc(Cl)c(NC(=O)COC(=O)CCSc2ccccc2)c1 | 28 | -12 | -9 | 3 | -4 | 8 | . | . | . | .
CCCCOc1ccccc1C(=O)NNC(=S)NC(=O)c1ccccc1[N+](=O)[O-] | 14 | -9 | -1 | 85* | 34 | -3 | 43* | 43* | 37 | 41*
O=C(COC(=O)c1ccc(Cl)cc1)NC1CCCCCC1 | 12 | 12 | 6 | 42* | 9 | . | -3 | 2 | -7 | -1
O=C(NCCNC(=O)c1cc(F)cc(F)c1)c1cc(F)cc(F)c1 | -13 | -6 | 0 | 5 | -1 | -1 | . | . | . | .
C[C@H](NC(=O)[C@@H]1CSC2c3ccccc3C(=O)N21)C(=O)NCCc1ccccc1 (some centres undefined) | 13 | -16 | -11 | 68* | 15 | 18 | 81* | 0 | 41 | 6
NC(c1ccccc1)c1csc(NC(=O)NCCc2ccccc2)n1 (centres undefined) | . | . | . | 62* | 11 | . | 28 | 5 | 16 | 15
O=C(CSc1nc2ccccc2c(=O)n1Cc1ccc(F)cc1)NCc1cccs1 | 23 | -20 | -23 | 95* | 96* | -9 | 92* | 52* | 99* | 68*
CN(C(=O)COC(=O)c1cccc(S(=O)(=O)N2CCCCCC2)c1)c1ccccc1 | . | . | . | 6 | -15 | . | . | . | . | .
C/C=C/c1ccc(OCC(=O)Nc2cc(Cl)ccc2-n2cncn2)c(OC)c1 | 10 | -14 | -40 | 1 | -17 | . | . | . | . | .
CCN(CC)C(=O)c1ccccc1NC(=O)c1ccccc1 | 16 | -6 | -12 | 9 | 2 | -4 | . | . | . | .
